This note sets out measurements from the RNAGym collection of RNA variant scans (doi:10.1126/science.aae0568).

This sample holds only a part of the variants without activity.

Sequences and labels used below:
B1: tRNA (parent)
chain: GUUCCGUUGGCGUAAUGGUAACGCGUCUCCCUCCUAAGGAGAAGACUGCGGGUUCGAGUCCCGUACGGAACG

The series covers variants of B1. As to the kind of experiment: yeast fitness relative to wild type (ratio to wild type); higher = fitter; tRNA-Arg(CCU), competitive growth, 37 C, YPD. In short, it runs like this:
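Amplicons of the tRNA-Arg(CCU) gene were sequenced, 100-nucleotide paired-end, from the start population and from each end population of a pooled yeast competition. The competition, in six parallel replicates, lasted 24 hours in YPD at 37°C. Fitness relative to wild type was calculated from changes in genotype frequencies. Genotypes had to have ≥ 100 starting reads, and estimates < 0.5 were set to 0.5.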
Regarding GUUCCGUUGGCGUAAUGGUAACGCGUCUCCCUCCUAAGGAAAAGACUGCGGGUUCGAGUCCCGUCCGGAACG, the yeast fitness came out at 0.67.

Turning to GUUCCGUUGGCGUAAUGGUAACGCGUCUCCCUCCUAAGGAAAAGACUGCGGGGUCGAGUCCCGAACGGAACG, the yeast fitness was at most 0.5.

With GUUCCGUUGGCGUAAUGGUAACGCGUCUCCCUCCUAAGGACAUGACUGCGGGUUCGAGUCCCGUACGUAACG, the yeast fitness is at most 0.5.

Turning to GUUCCGUUGGCGUAAUGGUAACGCGUCUCCCUCCUAAGGUGAAGACUGCGGGUUCCAGUCCCGUACGGAACG, the yeast fitness came out at 0.651.

Turning to GUUCCGUUGGCGUAAUGGUAACGCGUCUCCCUCCUAAGGAAAAGACUGCGGGUUCGAGUCCCGUAUGGAACG, the yeast fitness was 0.685.

As to GUUCCGUUGGCGUAAUGGUAACGCGUCUCCCUCCUAAGGAAAAGACUGCGGGUUCGAGUCCCGUAAGGAACG, the yeast fitness was 0.687.

Consider GUUCCGUUGGCGUAAUGGUAACGCGUCUCCCUCCUAAGGUGAAGACUGCGGGUUCGAGCCCCGUACGAAACG, for which the yeast fitness worked out at 0.569.

On to GUUCCGUUGGCGUAAUGGUAACGCGUCUCCCUCCUAAGGUGAAGACUGCGGGUUCGAGUCCCGCACGGAACG, for which the yeast fitness came out at 1.08.

With GUUCCGUUGGCGUAAUGGUAACGCGUCUCCCUCCUAAGGAAAAGACUGCGGGUUUGAGACCCGUACGGAUCG, the yeast fitness was at most 0.5.

Regarding GUUCCGUUGGCGUAAUGGUAACGCGUCUCCCUCCUAAGGACAAGACUCCGGGUUCGAGUCCCGUACGGUACG, the yeast fitness was determined as 0.558.

Regarding GUUCCGUUGGCGUAAUGGUAACGCGUCUCCCUCCUAAGGACAAGACUGCGGGUUCGAGUCCGGUACGGAACG, the yeast fitness was 0.597.

With GUUCCGUUGGCGUAAUGGUAACGCGUCUCCCUCCUAAGGUGAAGAGUGCGGGUUCGAGUCCCGUACGCAACG, the yeast fitness was at most 0.5.

As to GUUCCGUUGGCGUAAUGGUAACGCGUCUCCCUCCUAAGGAAAAGACUCCGGGUUCGAGUCCCGUACGGAACG, the yeast fitness was 0.772.

Turning to GUUCCGUUGGCGUAAUGGUAACGCGUCUCCCUCCUAAGGAAAAGACUCCGGGUUCGAGUCCCGUACCGAACG, the yeast fitness is at most 0.5.

Consider GUUCCGUUGGCGUAAUGGUAACGCGUCUCCCUCCUAAGGUGAAGACUGCGGGUUCGAGUCCCGUACGGAACG, for which the yeast fitness amounted to 0.988.

For the variant GUUCCGUUGGCGUAAUGGUAACGCGUCUCCCUCCUAAGGACAAGACUGCGGGUUCGAGUCGCGUACGGAACG, the yeast fitness worked out at 0.793.

For GUUCCGUUGGCGUAAUGGUAACGCGUCUCCCUCCUAAGGUGAAGUCUGUGGGUUCGAGUCCCGUACGGAACG, the yeast fitness worked out at 0.63.

For the variant GUUCCGUUGGCGUAAUGGUAACGCGUCUCCCUCCUAAGGUGAAGACUGGGGGUUCCAGUCCCGUACGGAACG, the yeast fitness was at most 0.5.

In the case of GUUCCGUUGGCGUAAUGGUAACGCGUCUCCCUCCUAAGGUGAAGACUGCGGGUUCGUGUCCCGUACGGAACG, the yeast fitness was 0.837.

Turning to GUUCCGUUGGCGUAAUGGUAACGCGUCUCCCUCCUAAGGAAGAGACUGCGGGUUCGAGUCCCGUACGGAUCG, the yeast fitness was at most 0.5.

Take GUUCCGUUGGCGUAAUGGUAACGCGUCUCCCUCCUAAGGUGAAGACUGCGGGUUCGAGUCCCGUGCGGAACG: the yeast fitness worked out at 1.01.

GUUCCGUUGGCGUAAUGGUAACGCGUCUCCCUCCUAAGGUGAAAACUGCGGGUUCGAGUCCCGUACGGAACG: the yeast fitness is 0.981.

Turning to GUUCCGUUGGCGUAAUGGUAACGCGUCUCCCUCCUAAGGAAAAGACUGCCGGUUCGAGUCCCGUACGGAACG, the yeast fitness is 0.676.

As to GUUCCGUUGGCGUAAUGGUAACGCGUCUCCCUCCUAAGGAAAAGACUGCGGAUUCGAGUCCCGUACGGCACG, the yeast fitness worked out at 0.53.

Consider GUUCCGUUGGCGUAAUGGUAACGCGUCUCCCUCCUAAGGUGGAGACUGCGGGUUCGUGUCCCGUACGGAACG, for which the yeast fitness amounted to 0.576.

Consider GUUCCGUUGGCGUAAUGGUAACGCGUCUCCCUCCUAAGGACAAGACUACGGGUUCGAGUCCCGUACGGAACG, for which the yeast fitness was determined as 0.981.

Take GUUCCGUUGGCGUAAUGGUAACGCGUCUCCCUCCUAAGGAAAUGACUGCGCGUUCGAGUCCCGUACGGAACG: the yeast fitness was at most 0.5.

As for GUUCCGUUGGCGUAAUGGUAACGCGUCUCCCUCCUAAGGAAAAGACUGCGGUUUCGAGUCCCGAACGAAACG, the yeast fitness stood at 0.622.

Take GUUCCGUUGGCGUAAUGGUAACGCGUCUCCCUCCUAAGGUGAAGACUGCGGGUUCGACUCCCGUACGGAACG: the yeast fitness was 0.945.

Turning to GUUCCGUUGGCGUAAUGGUAACGCGUCUCCCUCCUAAGGUGAAGACUGCGGGUUCGAUUCCCGUACGGAACG, the yeast fitness stood at 0.768.

For GUUCCGUUGGCGUAAUGGUAACGCGUCUCCCUCCUAAGGUGAAGACUGCGGGUUCGAGUACCGUACGGAACG, the yeast fitness was 0.604.

On to GUUCCGUUGGCGUAAUGGUAACGCGUCUCCCUCCUAAGGUGAAGUCUACGGGUUCGAGUCCCGUACGGAACG, for which the yeast fitness came to 0.998.

Regarding GUUCCGUUGGCGUAAUGGUAACGCGUCUCCCUCCUAAGGUGACGACUGCGGGUUCGAGUCCCGUACUGAACG, the yeast fitness was determined as 0.724.

Turning to GUUCCGUUGGCGUAAUGGUAACGCGUCUCCCUCCUAAGGAAAAGACUGCGGCUUCGAGUCUUGUACGGAACG, the yeast fitness is at most 0.5.

In the case of GUUCCGUUGGCGUAAUGGUAACGCGUCUCCCUCCUAAGGACGAGACUGCGAGUUCGAGUCCCGUACGGCACG, the yeast fitness is at most 0.5.

For GUUCCGUUGGCGUAAUGGUAACGCGUCUCCCUCCUAAGGAAAAGACUGCGGGUUCGAGUCCCGUGCAGAACG, the yeast fitness is 0.635.

Regarding GUUCCGUUGGCGUAAUGGUAACGCGUCUCCCUCCUAAGGAAAAGACUGUGCGUUCGAGUCUCGUACGGAACG, the yeast fitness was at most 0.5.
